# In ChEMBL document CHEMBL1208782, “Synthesis and pharmacological validation of a novel series of non-steroidal FXR agonists” (Bioorg Med Chem Lett, 2010):
# Columns and labels:
# [1] = target: T1, Bile acid receptor (Homo sapiens, UniProt Q96RI1); experiment: Agonist activity at human full length FXR transfected in HEK293 cells coexpressing pTRexDest/pGL2promotor assessed as luciferase activity by direct reporter cellular assay; type: functional, cell-based; details: read-out: EC50
# T1 sequence (Q96RI1 whole entry): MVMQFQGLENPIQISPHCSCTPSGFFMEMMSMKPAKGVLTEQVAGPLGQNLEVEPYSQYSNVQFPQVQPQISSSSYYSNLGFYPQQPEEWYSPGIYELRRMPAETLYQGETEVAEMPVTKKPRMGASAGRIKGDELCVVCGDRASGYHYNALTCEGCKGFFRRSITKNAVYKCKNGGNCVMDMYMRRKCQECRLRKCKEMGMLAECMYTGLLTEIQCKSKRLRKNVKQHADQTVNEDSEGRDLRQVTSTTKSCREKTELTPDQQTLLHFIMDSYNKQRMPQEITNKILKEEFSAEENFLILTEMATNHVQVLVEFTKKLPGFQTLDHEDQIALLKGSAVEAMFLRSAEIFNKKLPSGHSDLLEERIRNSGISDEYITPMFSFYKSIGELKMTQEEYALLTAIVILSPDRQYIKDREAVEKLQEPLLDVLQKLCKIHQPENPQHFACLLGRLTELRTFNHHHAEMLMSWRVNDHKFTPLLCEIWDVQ
# [2] = target: T2, Peroxisome proliferator-activated receptor alpha (Homo sapiens) (UniProt Q07869); experiment: Agonist activity at PPARalpha-LBD expressed in HEK293 cells assessed as Gal4-DBD interaction by cellular mammalian one hybrid assay relative to GW-7467; type: functional, cell-based
# T2 sequence (whole entry): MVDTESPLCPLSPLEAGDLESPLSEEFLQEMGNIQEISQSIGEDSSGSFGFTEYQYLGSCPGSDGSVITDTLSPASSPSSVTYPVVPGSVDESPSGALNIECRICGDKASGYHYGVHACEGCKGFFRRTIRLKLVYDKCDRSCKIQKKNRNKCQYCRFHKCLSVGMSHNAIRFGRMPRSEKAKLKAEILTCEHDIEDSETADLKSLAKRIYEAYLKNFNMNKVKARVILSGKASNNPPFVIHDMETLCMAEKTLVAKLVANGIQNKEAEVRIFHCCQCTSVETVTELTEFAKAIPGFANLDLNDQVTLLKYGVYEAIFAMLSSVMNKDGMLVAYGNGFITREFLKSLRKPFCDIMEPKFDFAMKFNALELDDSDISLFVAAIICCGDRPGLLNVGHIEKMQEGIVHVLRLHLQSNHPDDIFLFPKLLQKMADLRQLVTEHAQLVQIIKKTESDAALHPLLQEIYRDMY
# [3] = target: T3, Retinoic acid receptor alpha (Homo sapiens) (UniProt P10276); experiment: Agonist activity at RARalpha-LBD expressed in HEK293 cells assessed as Gal4-DBD interaction by cellular mammalian one hybrid assay relative to retinoic acid; type: functional, cell-based
# T3 sequence (whole entry): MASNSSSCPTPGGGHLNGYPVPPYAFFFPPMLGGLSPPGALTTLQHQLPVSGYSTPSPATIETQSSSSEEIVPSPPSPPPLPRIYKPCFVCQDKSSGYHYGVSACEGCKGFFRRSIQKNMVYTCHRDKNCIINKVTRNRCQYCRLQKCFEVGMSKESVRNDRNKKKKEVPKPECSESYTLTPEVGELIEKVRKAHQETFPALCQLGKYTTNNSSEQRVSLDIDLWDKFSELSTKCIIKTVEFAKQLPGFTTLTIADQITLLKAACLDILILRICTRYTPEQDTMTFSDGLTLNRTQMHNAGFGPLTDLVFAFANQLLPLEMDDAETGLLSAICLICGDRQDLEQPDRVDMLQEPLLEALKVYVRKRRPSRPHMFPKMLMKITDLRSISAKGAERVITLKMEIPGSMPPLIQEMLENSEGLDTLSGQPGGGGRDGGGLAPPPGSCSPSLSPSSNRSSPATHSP
# [4] = target: T4, Oxysterols receptor LXR-beta (Homo sapiens) (UniProt P55055); experiment: Agonist activity at LXRbeta-LBD expressed in HEK293 cells assessed as Gal4-DBD interaction by cellular mammalian one hybrid assay relative to T0901317; type: functional, cell-based
# T4 sequence (whole entry): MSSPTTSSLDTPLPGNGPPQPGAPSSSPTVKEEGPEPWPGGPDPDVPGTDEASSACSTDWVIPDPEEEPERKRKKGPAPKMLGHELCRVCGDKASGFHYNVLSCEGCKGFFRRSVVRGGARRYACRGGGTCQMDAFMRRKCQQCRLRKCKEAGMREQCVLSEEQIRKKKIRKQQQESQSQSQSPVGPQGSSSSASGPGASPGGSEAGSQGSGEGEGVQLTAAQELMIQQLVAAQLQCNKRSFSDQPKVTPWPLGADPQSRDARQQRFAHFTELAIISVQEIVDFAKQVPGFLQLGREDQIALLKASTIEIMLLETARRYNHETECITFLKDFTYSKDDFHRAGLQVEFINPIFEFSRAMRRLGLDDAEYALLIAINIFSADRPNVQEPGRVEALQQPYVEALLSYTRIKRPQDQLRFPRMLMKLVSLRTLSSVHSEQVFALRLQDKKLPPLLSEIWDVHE
# [5] = target: T5, Retinoic acid receptor gamma (Homo sapiens) (UniProt P13631); experiment: Agonist activity at RARgamma-LBD expressed in HEK293 cells assessed as Gal4-DBD interaction by cellular mammalian one hybrid assay relative to relative to retinoic acid; type: functional, cell-based
# T5 sequence (whole entry): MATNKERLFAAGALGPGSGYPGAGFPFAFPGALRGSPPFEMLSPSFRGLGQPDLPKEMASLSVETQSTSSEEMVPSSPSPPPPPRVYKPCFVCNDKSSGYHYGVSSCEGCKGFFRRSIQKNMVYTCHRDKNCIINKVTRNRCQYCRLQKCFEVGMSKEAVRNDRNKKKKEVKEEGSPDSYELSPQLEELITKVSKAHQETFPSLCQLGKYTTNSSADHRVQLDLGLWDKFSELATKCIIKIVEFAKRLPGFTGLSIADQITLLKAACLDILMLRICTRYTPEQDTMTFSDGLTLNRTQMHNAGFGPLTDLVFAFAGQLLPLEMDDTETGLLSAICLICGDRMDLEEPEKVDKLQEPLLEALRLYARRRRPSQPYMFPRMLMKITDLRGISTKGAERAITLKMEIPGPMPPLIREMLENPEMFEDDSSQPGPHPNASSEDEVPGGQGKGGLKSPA
# [6] = target: T6, Retinoic acid receptor gamma (Homo sapiens, UniProt P13631); experiment: Agonist activity at RARgamma-LBD expressed in HEK293 cells assessed as Gal4-DBD interaction by cellular mammalian one hybrid assay; type: functional, cell-based
# T6 sequence (P13631 whole entry): T5 sequence (whole entry)
# [7] = Drug level in db/db mouse bile measured metabolites as carboxylic acid at 1 mg/kg, iv after 240 mins; type: ADME, organism-based; set-up: dose 1 mg/kg, route intravenous; details: in vivo, 4 h
# [8] = Plasma concentration in db/db mouse at 1 mg/kg, iv after 5 mins; type: ADME, organism-based; set-up: dose 1 mg/kg, route intravenous; details: read-out: Drug uptake
# Summary of the method: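 Single dose to mice, 5 mg/kg po or 1 mg/kg iv. Plasma was sampled at 5, 10, 30, 90 and 240 min. Only parent compound was measured, in ng/mL.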
# [9] = target: Peroxisome proliferator-activated receptor gamma (Homo sapiens, UniProt P37231); experiment: Agonist activity at PPARgamma-LBD expressed in HEK293 cells assessed as Gal4-DBD interaction by cellular mammalian one hybrid assay; type: functional, cell-based
# Peroxisome proliferator-activated receptor gamma, sequence (P37231 whole entry, the tested form may be a part): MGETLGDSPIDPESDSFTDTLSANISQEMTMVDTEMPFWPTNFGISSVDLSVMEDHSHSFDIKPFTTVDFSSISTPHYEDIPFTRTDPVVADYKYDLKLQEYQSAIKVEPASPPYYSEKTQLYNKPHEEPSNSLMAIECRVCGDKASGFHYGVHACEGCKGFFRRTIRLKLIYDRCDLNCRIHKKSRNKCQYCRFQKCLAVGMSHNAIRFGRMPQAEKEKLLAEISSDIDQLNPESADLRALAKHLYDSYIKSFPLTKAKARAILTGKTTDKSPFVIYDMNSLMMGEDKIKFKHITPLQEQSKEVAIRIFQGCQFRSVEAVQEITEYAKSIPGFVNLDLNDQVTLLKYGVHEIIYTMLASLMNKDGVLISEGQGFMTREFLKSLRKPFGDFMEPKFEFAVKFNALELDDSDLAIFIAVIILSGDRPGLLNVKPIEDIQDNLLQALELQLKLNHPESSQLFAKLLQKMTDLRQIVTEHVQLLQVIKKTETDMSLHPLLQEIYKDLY
SMILES,EC50 [1] [nM],Efficacy [2] [%],Efficacy [3] [%],Efficacy [4] [%],Efficacy [5] [%],EC50 [6] [µM],Drug uptake [7] [ng/mL],concentration at 5 min [8] [ng/mL],EC50 [9] [µM]
CN(Cc1cccc(C(=O)O)c1)c1ccc(OCc2c(-c3c(Cl)cccc3Cl)noc2C2CC2)nc1C(F)(F)F,2,15,0,0,0,> 10,–,–,–
CN(Cc1ccc(C(=O)O)cc1)c1ccc(OCc2c(-c3c(Cl)cccc3Cl)noc2C2CC2)nc1C(F)(F)F,6,0,0,0,0,> 10,173,745,> 10
CC(C)c1onc(-c2c(Cl)cccc2Cl)c1COc1ccc(N(C)Cc2ccc(C(=O)O)cc2)c(C(F)(F)F)n1,15,0,0,0,0,> 10,472,1620,> 10
